Test results as given in ChEMBL document CHEMBL1132241, “Novel multidrug resistance reversal agents” (J Med Chem, 1999).

What was measured:
Mus musculus [1] = assay: Relative tumor growth inhibition against human epidermoid carcinoma KB/8.5 implanted subcutaneously only in mice at 8 mg/kg (DOX); assay type: functional; conditions: route subcutaneous
In short: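 KB/8.5 cells grown in RPMI 1640 with 5% fetal calf serum plus colchicine (10 ng/mL), which was removed for two passages. 8 × 10^6 cells were then implanted sc in athymic nude mice. At 100-300 mg tumor mass, mice were grouped 5-10/group. Doxorubicin was given as a single iv dose (8 mg/kg). Tumor mass was measured on day 14, and relative growth was compared with saline control.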

[2] = Partition coefficient (logP); assay type: physicochemical; conditions: octanol/water; read-out: logP
Mus musculus [3] = assay: Percent tumor growth inhibition obtained for the combination of DOX(8 mg/kg) together with MDR reversal agent versus DOX (8 mg/kg) alone on day 14 at 100 mg/kg dose(in vivo); assay type: functional; conditions: 336 h, read-out: TGI
In short: (§1)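 Athymic nude mice bearing sc KB/8.5 tumors (8×10^6 cells, colchicine withdrawn for two passages), grouped at 100–300 mg tumor mass, 5–10 mice/group. Doxorubicin 8 mg/kg given once iv; reversal agent or placebo given sc 2 h before and 2 h after. Tumor mass on day 14 used for relative tumor growth versus doxorubicin alone; Student t-test on log RTG.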

S1B1-20 [4] = assay: In vitro concentration required to inhibit tumor activity on subclone of human colon carcinoma cells (S1-B1-20) resistant to bisantrene; assay type: functional, cell-based
In short: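 S1-B1-20 cells (S1 clone of LS 174 T, selected in bisantrene over 12–16 weeks) plated at 20 000 cells/well with or without 20 μM bisantrene, plus test agent 0.1–80 μM from DMSO stock (final DMSO ≤0.1%). 3 days, 37 °C, 7% CO2. Survival by sulforhodamine B at 540 nm. IC50 from best-fit curve of difference score (survival alone minus survival with bisantrene) at 50; 2–4 sets of measurements.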

[5] = (§2) In vitro concentration at which 50% of human colon carcinoma cells (S1-B1-20) resistant to bisantrene have survived; assay type: ADME, cell-based, S1B1-20; conditions: S1-B1-20 human colon carcinoma cells resistant to bisantrene, read-out: LD50 (the source's name)
In short: (§3)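 S1-B1-20 cells (LS 174 T-derived S1 clone selected in bisantrene over 12–16 weeks), trypsinized, 20 000 cells/well. Test agent alone in DMSO (≤0.1% final), 0.1–80 µM, 3 days at 37 °C, 7% CO2. Survival by sulforhodamine B read at 540 nm versus untreated cells. Two to four measurement sets were made, and the value is the concentration giving 50% survival from a best-fit curve.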

Mus musculus [6] = assay: Percent tumor growth inhibition against human epidermoid carcinoma KB/8.5 implanted subcutaneously in mice at 100 mg/kg of compound along with 8 mg/kg (DOX ) was determined; assay type: functional; in short: as §1
Mus musculus [7] = assay: Percent increase in mean life span in mice infected with leukemia P388/VCR, at 6.3 mg/Kg dose; assay type: functional
In short: (§4)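 CDF1 mice (groups of 10–15) were implanted ip with 1 × 10^6 P388/VCR cells. Agent plus 0.2 mg/kg vincristine were given together ip once daily on days 1–7, starting 1 day post-implant, in cremophor/ethanol or propylene glycol/ethanol vehicle. Survival was recorded to 30 days. Result is the % increase in mean life span versus placebo control.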

Mus musculus [8] = assay: Percent increase in mean life span relative to treatment with an equivalent dose of vincristine alone at 6.3 mg/kg in mice with vincristine-resistantmurine leukemia P388/VCR cells; assay type: functional
In short: (§5)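 CDF1 mice were implanted ip with 1 × 10^6 P388/VCR cells. Agent and 0.2 mg/kg vincristine were given simultaneously ip once daily, days 1–7. Mean survival over up to 30 days was compared with vincristine alone at an equivalent dose, giving % increase in life span. Student t-test was applied to mean survival time.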

Mus musculus [9] = assay: Percent increase in mean life span when 0.2 mg/kg vincristine was administered ip once daily on days 1-7, in mice infected with leukemia P388/VCR; assay type: functional; parameters: concentration or dose not given beside the values; conditions: route intraperitoneal
In short: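 CDF1 mice bearing ip P388/VCR (1 × 10^6 cells) received 0.2 mg/kg vincristine ip once daily on days 1–7. Mean survival to 30 days was expressed as % increase in life span relative to placebo control.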

Mus musculus [10] = assay: Percent increase in mean life span relative to treatment with an equivalent dose of vincristine alone at 12.5 mg/kg in mice with vincristine-resistantmurine leukemia P388/VCR cells; assay type: functional; in short: as §5
Mus musculus [11] = assay: Percent increase in mean life span in mice infected with leukemia P388/VCR, at 12.5 mg/Kg dose; assay type: functional; in short: as §4
Mus musculus [12] = assay: Percent increase in mean life span in mice infected with leukemia P388/VCR, at 25 mg/Kg dose; assay type: functional; in short: as §4
Mus musculus [13] = assay: Percent increase in mean life span relative to treatment with an equivalent dose of vincristine alone at 25 mg/kg in mice with vincristine-resistantmurine leukemia P388/VCR cells; assay type: functional; in short: as §5
S1B1-20 [14] = assay: as §2; assay type: ADME, cell-based; conditions: s1b1-20, read-out: LD50 (the source's name); in short: as §3
Mus musculus [15] = assay: Percent tumor growth inhibition against human epidermoid carcinoma KB/8.5 implanted subcutaneously in mice at 50 mg/kg of compound along with 8 mg/kg (DOX ) was determined; assay type: functional; in short: as §1
Mus musculus [16] = assay: Percent increase in mean life span in mice infected with leukemia P388/VCR, at 50 mg/Kg dose; assay type: functional; in short: as §4
Mus musculus [17] = assay: Percent increase in mean life span relative to treatment with an equivalent dose of vincristine alone at 50 mg/kg in mice with vincristine-resistantmurine leukemia P388/VCR cells; assay type: functional; in short: as §5
Mus musculus [18] = assay: Percent tumor growth inhibition against human epidermoid carcinoma KB/8.5 implanted subcutaneously in mice at 25 mg/kg of compound along with 8 mg/kg (DOX ) was determined; assay type: functional; in short: as §1

## COc1ccc(C(C#N)(CCCCCN2CCc3cc(OC)c(OCCCl)cc3C2)Sc2ccc(C)cc2)cc1OC (configuration not stated)
Mus musculus [1]
  Relative tumor growth: 75
[2]
  logP: 6.77
Mus musculus [3]
  inhibition in vivo at 100 mg/kg: 64%
S1B1-20 [4]; Homo sapiens, S1B1-20
  IC50: 370 nM
[5]
  CC50: 16.8 µM

## COc1ccc(C(CCCCCN2CCc3cc(OC)c(OC)cc3C2)Sc2ccc(C)cc2)cc1OC (configuration not stated)
Mus musculus [1]
  Relative tumor growth: 58
[2]
  logP: 7.42
Mus musculus [6]
  TGI: 68%
Mus musculus [7]
  ILS at 6.3 mg/kg: 37%
Mus musculus [8]
  ILS at 6.3 mg/kg: 13%
S1B1-20 [4]; Homo sapiens, S1B1-20
  IC50: 330 nM
[5]
  CC50: 16.9 µM
Mus musculus [9]
  ILS: 21%

## COc1ccc(C(C#N)(CCN2CCc3cc(OC)c(OC)cc3C2)Sc2ccc(C)cc2)cc1OC (configuration not stated)
[2]
  logP: 4.59
Mus musculus [10]
  ILS at 12.5 mg/kg: 13%
S1B1-20 [4]; Homo sapiens, S1B1-20
  IC50: 2300 nM
Mus musculus [11]
  ILS at 12.5 mg/kg: 89%
[5]
  CC50: 33.7 µM
Mus musculus [9]
  ILS: 67%

## COc1ccc(C(C#N)(CCCCCN2Cc3cc(OC)c(OC)cc3C2)Sc2ccc(C)cc2)cc1OC (stereo in doubt; 28a)
Mus musculus [1]
  Relative tumor growth: 67
[2]
  logP: 5.55
Mus musculus [12]
  ILS at 25 mg/kg: 63%
S1B1-20 [4]; s1b1-20
  IC50: 810 nM
Mus musculus [13]
  ILS at 25 mg/kg: 41%
S1B1-20 [14]
  CC50: 22.8 µM
Mus musculus [15]
  TGI: 65%
Mus musculus [9]
  ILS: 15%

## COc1ccc(C(C#N)(CCCCCN2Cc3cc(OC)c(OC)cc3C2)SC2CCCCC2)cc1OC (stereo in doubt; 28c)
S1B1-20 [4]; s1b1-20
  IC50: 350 nM
S1B1-20 [14]
  CC50: 15 µM

## COc1ccc(C(C#N)(CCCCCN2CCc3cc(OC)c(OCCn4ccnc4)cc3C2)Sc2ccc(C)cc2)cc1OC (stereo in doubt; 39a)
Mus musculus [1]
  Relative tumor growth: 67
Mus musculus [16]
  ILS at 50 mg/kg: 71%
S1B1-20 [4]; s1b1-20
  IC50: 690 nM
Mus musculus [17]
  ILS at 50 mg/kg: 48%
S1B1-20 [14]
  CC50: 14.7 µM
Mus musculus [18]
  TGI: 46%
Mus musculus [9]
  ILS: 15%

## COc1ccc(C(C#N)(CCCCCN2Cc3cc(OC)c(OC)cc3C2)Sc2ccc(C)cc2)cc1OC (stereo in doubt; 44)
S1B1-20 [4]; s1b1-20
  IC50: 260 nM
S1B1-20 [14]
  CC50: 11.4 µM

## COc1cc2c(cc1OC)CN(CCCCCCC(Sc1ccc(C)cc1)c1ccc(OC)c(OCCn3ccnc3)c1)CC2 (stereo in doubt; 47)
Mus musculus [1]; 8 mg/kg
  Relative tumor growth: 80
Mus musculus [6]
  TGI: 56%
S1B1-20 [4]; s1b1-20
  IC50: 290 nM
S1B1-20 [14]
  CC50: 5.64 µM
